Active and inactive are the calls of the source. No cut-off for these calls is given here.

The text below walks through data of ChEMBL document CHEMBL3102701, “Polyandric acid A, a clerodane diterpenoid from the Australian medicinal plant Dodonaea polyandra, attenuates pro-inflammatory cytokine secretion in vitro and in vivo” (J Nat Prod, 2014).

Series [1] concerns Mus musculus. Briefly: Antiinflammatory activity in Balb/C chronic mouse ear edema model assessed as reduction in TPA-induced edema at 0.9 umol/ear administered topically, bid from day 7 to day 10 measured every day during compound administration relative to control. In kind it is functional. The arrangement: scale not given: the % may be the effect or the level left. The gist of the method:
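Male Balb/C mice, 7–9 weeks old, acclimated at least 4 days. 20 μL TPA (125 μg/mL) was applied to inner and outer surfaces of both ears on alternate days from day 0. Test agent at 0.9 μmol/ear in 20 μL ethanol was applied topically to both ears morning and afternoon on days 7–9, with one more dose on day 10 morning. Ear thickness was read with a digital micrometer on days 0–4 and 7–10; means ± SEM, n ≥ 6.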

The test system of series [2] is Mus musculus. Briefly: Antiinflammatory activity in Balb/C chronic mouse ear edema model assessed as reduction in TPA-induced myeloperoxidase accumulation at 0.9 umol/ear administered topically, bid from day 7 to day 10 measured every day during compound administration relative to control. The format is functional. Further details: scale not given: the % may be the effect or the level left. The gist of the method:
(§1)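 Chronic TPA ear model in male Balb/C mice: topical dosing at 0.9 μmol/ear in ethanol, twice daily days 7–9 and once on day 10, then euthanasia. 5 mm ear punches were homogenized in 80 mM PBS pH 5.4 with 0.5% HTAB and centrifuged. Supernatant in duplicate was reacted with H2O2 and 18.4 mM tetramethylbenzidine for 3 min at 37 °C. Stopped with sodium acetate pH 3.0; A600 read as neutrophil marker.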

The subject of series [3] is THP-1. Briefly: Antiinflammatory activity in human THP1 cells assessed as inhibition of TPA/ionomycin-induced extracellular IL-1beta level at 3 uM incubated 1 hr prior to TPA/ionomycin challenge measured after 24 hrs by ELISA. The format is functional. The method in brief: (§2)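 THP-1 monocytes (100 000/well) in RPMI-1640 preincubated 1 h with test agent, ethanol ≤0.05%. Stimulated with TPA 40 ng/mL/ionomycin 1 μM (final) for 24 h at 37 °C, 5% CO2. Supernatant kept for extracellular cytokines. Washed cells were lysed in ice-cold RIPA with protease inhibitors for intracellular IL-1β and pro-IL-1β. ELISA read-out; n = 6.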
Background: In an ELISA, binding on a coated surface is turned into a signal by an enzyme label.

Series [4] can be described thus: Cytotoxicity against human NHEK cells assessed as cell viability at <60 uM after 24 hrs by MTS assay. In kind it is cell-based. The gist of the method:
(§3)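 MTS viability: cells at 50 000/well were preincubated 1 h, then serial half-dilutions of test agent were added. After 24 h incubation, MTS reagent was added for 1 h and absorbance read at 492 nm.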
(In general: Tetrazolium assays rely on reduction of a dye to a coloured formazan, in cell work by metabolically active cells.)

Series [5] concerns THP-1. Briefly: Antiinflammatory activity in human THP1 cells assessed as inhibition of TPA/ionomycin-induced intracellular IL-1beta level at 30 uM incubated 1 hr prior to TPA/ionomycin challenge measured after 24 hrs by ELISA. The format is functional. The method in brief:
as §2

The test system of series [6] is THP-1. Description: Cytotoxicity against human THP1 cells assessed as cell viability at 30 uM after 24 hrs by MTS assay. In kind it is cell-based. The settings on record: thp-1, 24 h. The method in brief: as §3
The test system of series [7] is Mus musculus. Briefly: Antiinflammatory activity in Balb/C mouse ear edema model assessed as reduction of TPA-induced IL-1beta production at 0.9 umol/ear by ELISA relative to control. The format is functional. The arrangement: scale not given: the % may be the effect or the level left. The gist of the method:
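Acute TPA ear model in male Balb/C mice, killed 6 h after treatment (0.9 μmol/ear topical). 5 mm ear punches were homogenized in 50 mM Tris-HCl pH 7.4/1 mM EDTA with protease inhibitors, then held 15 min on ice with 1% Triton X-100. Spun at 9500g, 4 °C; supernatant assayed by ELISA. Basal untreated-ear levels were subtracted.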

Series [8] in a line: Antiinflammatory activity in human NHEK cells assessed as inhibition of TPA/ionomycin-induced extracellular IL-6 production at 30 uM incubated for 1 hr prior to TPA/ionomycin challenge measured after 6 hrs by ELISA. In kind it is functional. The method in brief:
(§4)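 Primary neonatal keratinocytes (passage ≤3) seeded at 10 000/well for 18 h at 37 °C, 5% CO2, then given fresh medium. Preincubated 1 h with test agent, then stimulated with TPA 40 ng/mL/ionomycin 1 μM. Supernatants taken at 6 and 24 h, centrifuged and stored at −80 °C. Extracellular cytokines measured by ELISA; means ± SEM, n = 6.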

For series [9], the system named is Mus musculus. Briefly: Antiinflammatory activity in Balb/C chronic mouse ear edema model assessed as reduction in TPA-induced redness in ears at 0.9 umol/ear administered topically, bid from day 7 to day 10 measured every day during compound administration relative to control. The format is functional, organism-based.
In series [10] the test system is THP-1. Briefly: Cytotoxicity against human THP1 cells assessed as cell viability at <60 uM after 24 hrs by MTS assay. The format is cell-based. The settings on record: thp-1, 24 h. The method in brief: as §3
Series [11] relates to Mus musculus. Briefly: Antiinflammatory activity in Balb/C chronic mouse ear edema model assessed as reduction in influx of neutrophils at 0.9 umol/ear administered topically, bid from day 7 to day 10 measured every day during compound administration relative to control. In kind it is functional, organism-based. The gist of the method:
as §1

For series [12], the system named is THP-1. Description: Antiinflammatory activity in human THP1 cells assessed as inhibition of TPA/ionomycin-induced intracellular proIL-1beta level at 30 uM incubated 1 hr prior to TPA/ionomycin challenge measured after 24 hrs by ELISA. The format is functional. The gist of the method: as §2
Series [13] has as its system THP-1. Description: Antiinflammatory activity in human THP1 cells assessed as inhibition of TPA/ionomycin-induced extracellular IL-1beta level at 30 uM incubated 1 hr prior to TPA/ionomycin challenge measured after 24 hrs by ELISA. The format is functional. The gist of the method:
as §2

The test system of series [14] is THP-1. Briefly: Antiinflammatory activity in human THP1 cells assessed as inhibition of TPA/ionomycin-induced TNF-alpha production at 30 uM incubated 1 hr prior to TPA/ionomycin challenge measured after 24 hrs by ELISA. The format is functional. The method in brief: as §2
Series [15] relates to RAW264.7. Briefly: Cytotoxicity against mouse RAW264.7 cells assessed as cell viability at <60 uM after 24 hrs by MTS assay. In kind it is cell-based. The settings on record: raw264.7, 24 h. The method in brief:
as §3

The test system of series [16] is neonatal human epidermal keratinocytes (Homo sapiens). Briefly: Antiinflammatory activity in human NHEK cells assessed as inhibition of TPA/ionomycin-induced IL-8 production at 0.3 to 30 uM incubated for 1 hr prior to TPA/ionomycin challenge measured after 6 to 24 hrs by ELISA.
The test system is the same in series [17]. Description: Antiinflammatory activity in human NHEK cells assessed as inhibition of TPA/ionomycin-induced extracellular TNF-alpha production at 3 uM incubated for 1 hr prior to TPA/ionomycin challenge measured after 24 hrs by ELISA.
Series [18] has as its system RAW264.7. Briefly: Antiinflammatory activity in mouse RAW264.7 cells assessed as inhibition of LPS-induced NO production at 3 to 30 uM incubated for 1 hr prior to LPS-challenge measured after 24 hrs by Greiss assay. In kind it is functional, cell-based. The method in brief: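 RAW264.7 macrophages (100 000/well) in DMEM preincubated 1 h with test agent at 3 or 30 μM. Stimulated with LPS 1 μg/mL final for 24 h at 37 °C, 5% CO2. Supernatant nitrite measured by Griess reaction (sulfanilic acid and N-naphthylethylenediamine in 5% HCl, 10 min at 37 °C). A540 read against a sodium nitrite standard curve; n = 8.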

Series [19] is described as follows: Antiinflammatory activity in human NHEK cells assessed as inhibition of TPA/ionomycin-induced extracellular IL-6 production at 30 uM incubated for 1 hr prior to TPA/ionomycin challenge measured after 24 hrs by ELISA. The format is functional. The gist of the method:
as §4

Series [20] deals with neonatal human epidermal keratinocytes (Homo sapiens). Description: Antiinflammatory activity in human NHEK cells assessed as inhibition of TPA/ionomycin-induced extracellular TNF-alpha production at 30 uM incubated for 1 hr prior to TPA/ionomycin challenge measured after 6 to 24 hrs by ELISA.
Series [21] can be described thus: Cytotoxicity against human NHEK cells assessed as cell viability at 30 uM after 24 hrs by MTS assay. The format is cell-based. The method in brief:
as §3

A short description of series [22]: Antiinflammatory activity in human NHEK cells assessed as inhibition of TPA/ionomycin-induced extracellular TNF-alpha production at 3 uM incubated for 1 hr prior to TPA/ionomycin challenge measured after 6 hrs by ELISA. The format is functional. The gist of the method:
as §4

In series [23] the test system is Mus musculus. Briefly: Antiinflammatory activity in Balb/C chronic mouse ear edema model assessed as reduction in TPA-induced scaling in ears at 0.9 umol/ear administered topically, bid from day 7 to day 10 measured every day during compound administration relative to control. The format is functional, organism-based.
The subject of series [24] is neonatal human epidermal keratinocytes (Homo sapiens). Description: Antiinflammatory activity in human NHEK cells assessed as inhibition of TPA/ionomycin-induced IL-1alpha production at 0.3 to 30 uM incubated for 1 hr prior to TPA/ionomycin challenge measured after 6 to 24 hrs by ELISA.
For series [25], the system named is Mus musculus. Description: Antiinflammatory activity in Balb/C chronic mouse ear edema model assessed as reduction in TPA-induced flaky appearance in ears at 0.9 umol/ear administered topically, bid from day 7 to day 10 measured every day during compound administration relative to control. In kind it is functional, organism-based.
Series [26] concerns THP-1. Description: Antiinflammatory activity in human THP1 cells assessed as inhibition of TPA/ionomycin-induced extracellular TNF-alpha production at 5 uM incubated 1 hr prior to TPA/ionomycin challenge measured after 24 hrs by ELISA. In kind it is functional, cell-based. The method in brief:
as §2

For series [27], the system named is THP-1. Briefly: Antiinflammatory activity in human THP1 cells assessed as inhibition of TPA/ionomycin-induced intracellular IL-1beta level at 5 uM incubated 1 hr prior to TPA/ionomycin challenge measured after 24 hrs by ELISA. In kind it is functional, cell-based. The method in brief:
as §2

In series [28] the test system is THP-1. Briefly: Antiinflammatory activity in human THP1 cells assessed as inhibition of TPA/ionomycin-induced extracellular IL-1beta level at 5 uM incubated 1 hr prior to TPA/ionomycin challenge measured after 24 hrs by ELISA. The format is functional, cell-based. The gist of the method: as §2
Series [29] concerns THP-1. Briefly: Antiinflammatory activity in human THP1 cells assessed as inhibition of TPA/ionomycin-induced intracellular proIL-1beta level at 5 uM incubated 1 hr prior to TPA/ionomycin challenge measured after 24 hrs by ELISA. In kind it is functional, cell-based. The method in brief: as §2

On to `CCC(=O)OCC(=O)[C@@]1(OC(=O)CC)[C@@H](C)C[C@H]2[C@@H]3CCC4=CC(=O)C=C[C@]4(C)[C@@]3(F)[C@@H](O)C[C@@]21C` [BETAMETHASONE DIPROPIONATE], for which the Activity with Mus musculus [1] was 54.2%; with Mus musculus [2] it was 90%.

On to `C[C@]1(CCc2ccoc2)[C@H](COC(=O)c2ccccc2)CC[C@@]2(C)C(C(=O)O)=C[C@H](O)C[C@H]12`, for which the figures for the inhibition at 3 µM (in the series with THP-1 [3]; in [22]) were 18% and 26.2%, respectively. In addition, the Activity entry in series [4] is “Non-toxic”; in the series with THP-1 [6], “Non-toxic”; with Mus musculus [7] it was 78%; in the series on THP-1 [10], “Non-toxic”; in the series with Mus musculus [1], 41.1%; in the series on RAW264.7 [15], “Non-toxic”. For the same compound, the figures for the Activity result (in series [21]; in the series with Mus musculus [2]) were “Non-toxic” and 81.5%, respectively. The inhibition (usually the percentage by which the read-out fell short of the control) at 30 µM with THP-1 [5] came out at 15%; in [8], 33.2%; with THP-1 [12], 17%; in the series with THP-1 [13] it was 26.3%; in the series on THP-1 [14], 19.7%; in series [19] it was 41.5%. The outcome in the series on Mus musculus [9], in the series on Mus musculus [11], in the series with Mus musculus [23] and in the series on Mus musculus [25] was Active. Further, the inhibition entry (in series [16]; in [17]; in the series with RAW264.7 [18]; in series [20]; in [24]) was “inactive” each time.

For the compound `Cc1ccc(S(=O)(=O)/C=C/C#N)cc1`, the inhibition entry in the series on THP-1 [26], with THP-1 [27], with THP-1 [28] and in the series with THP-1 [29] was “Active” each time.
